Source: ChEMBL document CHEMBL1153921, “Design, synthesis, and biological evaluation of novel 1-(1H-1,2,4-triazole-1-yl)-2-(2,4-difluorophenyl)-3-substituted benzylamino-2-propanols” (2009)
Converted amounts (≈) assume the structure as drawn.

Assays:
Assay type in all cases: functional
Nannizzia gypsea = assay: Antimicrobial activity against Microsporum gypseum by micro-broth dilution method
Method in brief: (§1)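 Clinical isolates. Tested by broth microdilution in 96-well plates following NCCLS M27-A2. MIC80, the minimum concentration inhibiting growth by 80%, was recorded. Marketed reference antifungals were included as positive controls.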

Pichia kudriavzevii = assay: Antimicrobial activity against Candida krusei by micro-broth dilution method; method in brief: as §1
Candida tropicalis = assay: Antimicrobial activity against Candida tropicalis by micro-broth dilution method; method in brief: as §1
Cryptococcus neoformans = assay: Antimicrobial activity against Cryptococcus neoformans by micro-broth dilution method
Method in brief: (§2)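 ATCC standard strains. Broth microdilution in 96-well plates following NCCLS M27-A2 (reference broth dilution method for yeasts). Endpoint is MIC80, the lowest concentration giving 80% growth inhibition. Marketed reference antifungals ran alongside as positive controls.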

Aspergillus fumigatus = assay: Antimicrobial activity against Aspergillus fumigatus by micro-broth dilution method; method in brief: as §1
Candida parapsilosis = assay: Antimicrobial activity against Candida parapsilosis by micro-broth dilution method; details: Lodderomyces parapsilosis; method in brief: as §1
Candida albicans = assay: Antimicrobial activity against Candida albicans by micro-broth dilution method; method in brief: as §2
Trichophyton rubrum = assay: Antimicrobial activity against Trichophyton rubrum by micro-broth dilution method; method in brief: as §1

Row | MIC80 (Nannizzia gypsea) [µg/mL] | MIC80 (Pichia kudriavzevii) [µg/mL] | MIC80 (Candida tropicalis) [µg/mL] | MIC80 (Cryptococcus neoformans) [µg/mL] | MIC80 (Aspergillus fumigatus) [µg/mL] | MIC80 (Candida parapsilosis) [µg/mL] | MIC80 (Candida albicans) [µg/mL] | MIC80 (Trichophyton rubrum) [µg/mL] | Compound
1 | 0.0625 (≈ 0.149 µM) | 1 (≈ 2.39 µM) | 0.25 (≈ 0.597 µM) | 0.25 (≈ 0.597 µM) | > 64 | 0.25 (≈ 0.597 µM) | 0.0156 (≈ 0.0373 µM) | 1 (≈ 2.39 µM) | CCCCN(Cc1cccc(F)c1)CC(O)(Cn1cncn1)c1ccc(F)cc1F (centres undefined)
2 | 0.25 (≈ 0.603 µM) | 1 (≈ 2.41 µM) | 1 (≈ 2.41 µM) | 1 (≈ 2.41 µM) | > 64 | 1 (≈ 2.41 µM) | 0.0625 (≈ 0.151 µM) | 1 (≈ 2.41 µM) | CCc1ccc(CN(CC(O)(Cn2cncn2)c2ccc(F)cc2F)C(C)C)cc1 (centres undefined)
3 | 0.0625 (≈ 0.148 µM) | 0.25 (≈ 0.594 µM) | 0.25 (≈ 0.594 µM) | 0.25 (≈ 0.594 µM) | > 64 | 0.25 (≈ 0.594 µM) | 0.0625 (≈ 0.148 µM) | 4 (≈ 9.5 µM) | CCCN(Cc1cccc(Cl)c1)CC(O)(Cn1cncn1)c1ccc(F)cc1F (centres undefined)
4 | 0.0156 (≈ 0.0386 µM) | 0.0625 (≈ 0.155 µM) | 0.0625 (≈ 0.155 µM) | 0.25 (≈ 0.618 µM) | > 64 | 0.0625 (≈ 0.155 µM) | 0.0156 (≈ 0.0386 µM) | 1 (≈ 2.47 µM) | CCCN(Cc1ccccc1F)CC(O)(Cn1cncn1)c1ccc(F)cc1F (centres undefined)
5 | 0.0156 (≈ 0.0362 µM) | 0.0625 (≈ 0.145 µM) | 0.25 (≈ 0.579 µM) | 0.25 (≈ 0.579 µM) | 64 (≈ 148 µM) | 0.0625 (≈ 0.145 µM) | 0.0156 (≈ 0.0362 µM) | 0.25 (≈ 0.579 µM) | CC(C)N(Cc1ccc([N+](=O)[O-])cc1)CC(O)(Cn1cncn1)c1ccc(F)cc1F (centres undefined)
6 | 4 (≈ 13.7 µM) | 16 (≈ 54.9 µM) | 0.0625 (≈ 0.214 µM) | 1 (≈ 3.43 µM) | 0.0625 (≈ 0.214 µM) | 0.25 (≈ 0.858 µM) | 4 (≈ 13.7 µM) | 0.0625 (≈ 0.214 µM) | CN(C/C=C/C#CC(C)(C)C)Cc1cccc2ccccc12 [TERBINAFINE]
7 | 0.25 (≈ 0.597 µM) | 0.25 (≈ 0.597 µM) | 0.25 (≈ 0.597 µM) | 0.25 (≈ 0.597 µM) | 16 (≈ 38.2 µM) | 0.25 (≈ 0.597 µM) | 0.0625 (≈ 0.149 µM) | 1 (≈ 2.39 µM) | CCCCN(Cc1ccccc1F)CC(O)(Cn1cncn1)c1ccc(F)cc1F (centres undefined)
8 | 0.25 (≈ 0.522 µM) | 1 (≈ 2.09 µM) | 0.25 (≈ 0.522 µM) | 0.25 (≈ 0.522 µM) | > 64 | 0.25 (≈ 0.522 µM) | 1 (≈ 2.09 µM) | 1 (≈ 2.09 µM) | CCCCN(Cc1ccccc1Br)CC(O)(Cn1cncn1)c1ccc(F)cc1F (centres undefined)
9 | 1 (≈ 2.2 µM) | 1 (≈ 2.2 µM) | 1 (≈ 2.2 µM) | 16 (≈ 35.1 µM) | > 64 | 1 (≈ 2.2 µM) | 0.25 (≈ 0.549 µM) | 0.25 (≈ 0.549 µM) | CC(C)N(Cc1ccc(Cl)cc1Cl)CC(O)(Cn1cncn1)c1ccc(F)cc1F (centres undefined)

The next lines start with the molecule.

Row | Compound | MIC80 (Nannizzia gypsea) [µg/mL] | MIC80 (Pichia kudriavzevii) [µg/mL] | MIC80 (Candida tropicalis) [µg/mL] | MIC80 (Cryptococcus neoformans) [µg/mL] | MIC80 (Aspergillus fumigatus) [µg/mL] | MIC80 (Candida parapsilosis) [µg/mL] | MIC80 (Candida albicans) [µg/mL] | MIC80 (Trichophyton rubrum) [µg/mL]
10 | Cc1ccc(CN(CC(O)(Cn2cncn2)c2ccc(F)cc2F)C(C)C)cc1 (centres undefined) | 0.0625 (≈ 0.156 µM) | 0.25 (≈ 0.624 µM) | 1 (≈ 2.5 µM) | 0.25 (≈ 0.624 µM) | 64 (≈ 160 µM) | 0.25 (≈ 0.624 µM) | 1 (≈ 2.5 µM) | 0.0625 (≈ 0.156 µM)
11 | CCCN(Cc1ccccc1Br)CC(O)(Cn1cncn1)c1ccc(F)cc1F (centres undefined) | 0.0625 (≈ 0.134 µM) | 0.25 (≈ 0.537 µM) | 0.25 (≈ 0.537 µM) | 0.25 (≈ 0.537 µM) | > 64 | 0.0039 (≈ 0.00838 µM) | 0.0625 (≈ 0.134 µM) | 1 (≈ 2.15 µM)
12 | CCCCN(Cc1ccc(C)cc1)CC(O)(Cn1cncn1)c1ccc(F)cc1F (centres undefined) | 0.25 (≈ 0.603 µM) | 1 (≈ 2.41 µM) | 1 (≈ 2.41 µM) | 0.25 (≈ 0.603 µM) | > 64 | 1 (≈ 2.41 µM) | 4 (≈ 9.65 µM) | 1 (≈ 2.41 µM)
13 | C[C@@H](c1ncncc1F)[C@](O)(Cn1cncn1)c1ccc(F)cc1F [VORICONAZOLE] | 0.0039 (≈ 0.0112 µM) | 0.0625 (≈ 0.179 µM) | 0.0039 (≈ 0.0112 µM) | 0.0156 (≈ 0.0447 µM) | 0.25 (≈ 0.716 µM) | 0.0039 (≈ 0.0112 µM) | 0.0156 (≈ 0.0447 µM) | 0.0625 (≈ 0.179 µM)
14 | CC(C)N(Cc1cccc(Cl)c1)CC(O)(Cn1cncn1)c1ccc(F)cc1F (centres undefined) | 1 (≈ 2.38 µM) | 0.25 (≈ 0.594 µM) | 1 (≈ 2.38 µM) | 1 (≈ 2.38 µM) | > 64 | 0.25 (≈ 0.594 µM) | 0.0156 (≈ 0.0371 µM) | 0.25 (≈ 0.594 µM)
15 | CCCCN(Cc1ccccc1C)CC(O)(Cn1cncn1)c1ccc(F)cc1F (centres undefined) | 0.0156 (≈ 0.0376 µM) | 1 (≈ 2.41 µM) | 0.25 (≈ 0.603 µM) | 0.25 (≈ 0.603 µM) | > 64 | 0.25 (≈ 0.603 µM) | 1 (≈ 2.41 µM) | 1 (≈ 2.41 µM)
16 | CC(=O)N1CCN(c2ccc(OCC3COC(Cn4ccnc4)(c4ccc(Cl)cc4Cl)O3)cc2)CC1 (centres undefined) [KETOCONAZOLE] | 0.0156 (≈ 0.0294 µM) | 0.25 (≈ 0.47 µM) | 0.0625 (≈ 0.118 µM) | 0.0625 (≈ 0.118 µM) | 1 (≈ 1.88 µM) | 0.0625 (≈ 0.118 µM) | 0.0156 (≈ 0.0294 µM) | 0.0625 (≈ 0.118 µM)
17 | CCCN(Cc1ccccc1C)CC(O)(Cn1cncn1)c1ccc(F)cc1F (centres undefined) | 0.0039 (≈ 0.00974 µM) | 0.0625 (≈ 0.156 µM) | 0.0625 (≈ 0.156 µM) | 0.25 (≈ 0.624 µM) | > 64 | 0.0625 (≈ 0.156 µM) | 0.0625 (≈ 0.156 µM) | 4 (≈ 9.99 µM)
18 | CCCCN(Cc1ccccc1Cl)CC(O)(Cn1cncn1)c1ccc(F)cc1F (centres undefined) | 0.25 (≈ 0.575 µM) | 1 (≈ 2.3 µM) | 0.25 (≈ 0.575 µM) | 0.25 (≈ 0.575 µM) | > 64 | 0.25 (≈ 0.575 µM) | 1 (≈ 2.3 µM) | 1 (≈ 2.3 µM)
